Our source for the inhibition and Ratio values is ChEMBL document CHEMBL1155259, “Synthesis and multidrug resistance reversal activity of dihydroptychantol A and its novel derivatives” (2009).

Test [1] in a line: Cytotoxicity against vincristine-resistant human KB/VCR cells at 10 uM after 48 hrs by MTT assay. Format: functional. In a few lines: (§1)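 Cells grown in RPMI 1640 with 10% FBS at 37 °C, 5% CO₂ until roughly 50–70% confluent, then cultured in 24-well plates and exposed to vehicle (DMSO) or test compound alone at 10 μM for 48 h. Percent growth inhibition measured by MTT assay; three replicates per treatment, assay repeated at least thrice.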
A general note: Formazan colour is commonly taken as a measure of viable cells.

The next test concerns K562. As to the kind of experiment: Cytotoxicity against human K562 cells at 10 uM after 48 hrs by MTT assay. The settings on record: K562, 48 h. In kind it is functional. The procedure, abridged: as §1
The next test has as its system KB/VCR. As to the kind of experiment: Reversal of P-gp-mediated multidrug resistance in human KB/VCR cells assessed as reversal factor, ratio of vincristine ID50 without drug to vincristine ID50 with drug at 10 uM after 48 hrs by MTT assay. Format: cell-based. In a few lines:
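KB/VCR cells in RPMI 1640 with 10% FBS (37 °C, 5% CO₂) seeded at 6 × 10⁴/ml in 24-well plates. They were co-treated with a range of vincristine concentrations, with or without test compound at 10 μM, and viability read by MTT. Vincristine ID₅₀ was derived relative to untreated cells (100%). RF = ID₅₀ of vincristine alone / ID₅₀ with compound. Triplicates, repeated at least thrice.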

For the next test, the system named is KB. As to the kind of experiment: Cytotoxicity against human KB cells at 10 uM after 48 hrs by MTT assay. Format: functional. In a few lines: as §1
Test [2] is described as follows: Cytotoxicity against adriamycin-resistant human K562/A02 cells at 10 uM after 48 hrs by MTT assay. Format: functional. The settings on record: K562/A02, 48 h. The procedure, abridged: as §1

Molecules are shown by their SMILES.

On to `COc1ccc2c(c1)CCc1ccc(OC)c(c1)Oc1ccc(cc1)-c1nc(N)sc1-c1cccc(c1)O2`, for which the inhibition (commonly the share of the control response that was lost under treatment) at 10 µM in test [1] turned out to be 0%; in the test on K562 it was 58.7%; with KB, 0%; in test [2], 26.8%. The Ratio in the test on KB/VCR amounted to 12.3.

Turning to `NNc1nc2c(s1)-c1cccc(c1)Oc1ccc(O)cc1CCc1ccc(O)c(c1)Oc1ccc-2cc1`, the inhibition at 10 µM in test [1] amounted to 19.4%; in the test with K562 it was 37.1%; with KB it was 51.1%; in test [2] it was 13.7%.

For the compound `Nc1nc2c(s1)-c1cccc(c1)Oc1ccc(O)cc1CCc1ccc(O)c(c1)Oc1ccc-2cc1`, the inhibition at 10 µM in test [1] worked out at 0%; in the test on K562, 11.6%; with KB, 0%; in test [2], 10.1%. Moreover, the Ratio with KB/VCR amounted to 13.8.

For `COc1ccc2c(c1)CCc1ccc(OC)c(c1)Oc1ccc(cc1)-c1nc(NN)sc1-c1cccc(c1)O2`, the inhibition at 10 µM turned out to be 0% in test [1], 32.1% with K562, 0% in the test with KB and 18.8% in test [2]. In addition, the Ratio in the test with KB/VCR stood at 10.6.

On to `COc1ccc2c(c1)CCc1ccc(OC)c(c1)Oc1ccc(cc1)C(O)C(Br)c1cccc(c1)O2` (centres undefined), for which the inhibition at 10 µM in test [1] is 0%; with K562, 38.5%; in the test on KB it was 2.82%; in test [2], 11.9%. Besides, in the test on KB/VCR, the Ratio is 10.5.
